A selection: hits, their analogues and other compounds. The true share with any hit is near 3.7%.
aDG glyco act: increases alpha dystroglycan glycosylation | 360,000 compounds, 0.22% hits | activation, % at 10 µM | Pro5-aDG cells, alpha-DG glycosylation AlphaScreen (IIH6); 0% Pro5, 100% B10-LARGE cell signal | AID 624168;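 active = activation of at least 8% versus controls, or a plate z-score of at least 8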;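 note: Pro5 are CHO cells carrying HIG-tagged alpha-DG that lacks glycosylation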
procasp3 activ: activators of human procaspase-3; P42574; recombinant procaspase-3 D3A, Ac-DEVD-pNA absorbance 405 nm; AID 463141; 330,000 compounds, 0.11% hits; activation, % at 8.5 µM;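 active = activation above the mean of all tested compounds plus 3 SD, cut at about 21% in these data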;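 note: 0% = DMSO alone and 100% = DMSO wells spiked with extra 5 µM PC-3 D3A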
Target sequence (P42574 whole entry D9A/D28A/D175A): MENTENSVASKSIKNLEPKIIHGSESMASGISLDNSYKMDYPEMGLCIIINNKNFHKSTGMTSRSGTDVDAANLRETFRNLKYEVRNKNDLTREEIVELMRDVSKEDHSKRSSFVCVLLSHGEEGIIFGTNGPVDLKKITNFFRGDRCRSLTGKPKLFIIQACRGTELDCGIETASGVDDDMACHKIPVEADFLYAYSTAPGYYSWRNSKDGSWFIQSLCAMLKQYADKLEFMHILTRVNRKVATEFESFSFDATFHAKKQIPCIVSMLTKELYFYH
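Assay system – Procaspase-3 D3A mutant, all three cleavage aspartates alanine · Controls – DMSO-only low control, 5 µM PC-3 D3A high control · Schedule – 1 h compound preincubation, 2 h substrate hydrolysis at 25 °C · Signal – 405 nm absorbance of p-nitroaniline, reads at 0 and 120 min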
MPTP inh: inhibitors of mitochondrial permeability transition pore. isolated mouse mitochondria, Ca2+ swelling absorbance, 30 min. inhibition, % at 10 µM. 360,000 compounds, 1.4% hits;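 active = inhibition of 50% or more, scaled per plate between neutral and stimulator controls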;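 note: 0% = DMSO wells given calcium and 100% = 1 mM EGTA wells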
procasp7 counter: activates human procaspase-7, counter-screen for procaspase-3 activators; AID 463210; 330,000 compounds, 0.093% hits; P55210; activation, % at 8.5 µM; recombinant procaspase-7, Ac-DEVD-pNA absorbance 405 nm; D23A/D198A/D206A triple mutant, cannot self-cleave; scale: DMSO 0, 5 µM enzyme 100;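 active = percent activation above the screen-wide mean plus 3 SD, cut at about 25% in these data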
Target sequence (P55210 whole entry D23A/D198A/D206A): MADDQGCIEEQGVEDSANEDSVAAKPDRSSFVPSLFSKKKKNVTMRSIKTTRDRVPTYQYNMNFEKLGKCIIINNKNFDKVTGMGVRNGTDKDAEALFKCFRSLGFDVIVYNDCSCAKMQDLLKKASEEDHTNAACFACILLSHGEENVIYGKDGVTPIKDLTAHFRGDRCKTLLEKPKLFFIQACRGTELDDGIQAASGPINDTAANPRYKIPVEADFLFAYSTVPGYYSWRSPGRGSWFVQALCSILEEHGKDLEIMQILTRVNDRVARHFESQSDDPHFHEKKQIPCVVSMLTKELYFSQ
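Material: Procaspase-7 triple mutant (PC-7 D3A) | Quantity: 2 µM procaspase-7 mutant as dispensed | Reagent: DEVD-pNA substrate | Times: 1 h preincubation, 2 h reaction | Technique: 405 nm absorbance of p-nitroaniline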
NR3A LBD binder: modulators (binders) of human NR3A ligand-binding domain; NR3A LBD differential scanning fluorimetry, Tm shift; 0% = protein alone, 100% = glycine-bound protein; Tm shift relative to glycine control, % at 25 µM; 340,000 compounds, 2.5% hits; AID 1259313;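 active = melting temperature shift of at least 10% of the positive control shift, at one fixed dose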
* hit, by the source's call; . = not tested or not shown.

SMILES | aDG glyco act | procasp3 activ | MPTP inh | procasp7 counter | NR3A LBD binder
O=C(O)Cc1ccc(NC(=O)COc2ccc3ccccc3c2)cc1 | 0 | 2 | -1 | 3 | 0
O=C(Nc1ccccc1)Nc1nnc(-c2ccccc2)s1 | 0 | 0 | 22 | 16 | 7
CCOc1ccc(NC(=O)CC2C(=O)N(C)C(=S)N2CCCc2ccccc2)cc1 (configuration not stated) | 0 | -2 | 1 | -1 | 7
CCOc1ccc(NC(=O)Nc2ccc(NC(C)=O)cc2)cc1 | 0 | -4 | 2 | 0 | 22*
N#Cc1c(N)nc(-c2ccccc2)nc1-c1ccccc1 | 0 | 6 | 1 | -1 | 10*
CSc1ncnc2c1ncn2CCCNCCCN1CCCC1=O | 0 | . | -1 | . | .
CC(=O)NC(c1ccc(F)c(F)c1)c1nc(-c2cccs2)cs1 (configuration not stated) | 0 | . | 0 | . | .
CC(C)(C)C(C(=O)NCc1ccccc1)N1CCN(CCN2CCOCC2)CC1 (configuration not stated) | 1 | . | -1 | . | .
COc1cc(C2c3c([nH]c(=O)[nH]c3=O)Nc3ccc4ccccc4c32)ccc1O (configuration not stated) | 0 | -6 | -2 | -5 | 27*
Cc1ccc(S(=O)(=O)N(C)C[C@H]2OCCCC[C@H](C)Oc3ccc(NC(=O)Nc4cccc5ccccc45)cc3C(=O)N([C@@H](C)CO)C[C@H]2C)cc1 | 0 | . | 0 | . | .
CC(=O)Nc1ccc(NC(=O)CSc2nc(=O)n(Cc3cccnc3)c3c2CCC3)cc1 | 0 | . | 0 | . | -1
CN(CCc1ccccc1)C(=O)c1ccc(NC(=O)Cc2cccc(NC(=O)C3CCN(S(=O)(=O)c4cccc([N+](=O)[O-])c4)CC3)c2)cc1 | 0 | . | 0 | . | 10*
c1ccc(-c2cc(-c3ccccc3)on2)cc1 | 0 | 6 | 1 | 10 | 30*
Cc1noc(C)c1S(=O)(=O)N(C)C[C@H]1Oc2c(NC(=O)Nc3ccc(C(F)(F)F)cc3)cccc2C(=O)N([C@H](C)CO)C[C@@H]1C | 0 | 13 | -2 | -2 | 11*
COc1ccc(/C=C/C(=O)Oc2ccc(/C=N\NC(=O)c3ccc(F)cc3)cc2)cc1 | 0 | -3 | 0 | -9 | 15*
O=C(Nc1ccc(Br)cc1)c1ccc2ncsc2c1 | 0 | -4 | 0 | -11 | 27*
Cc1ccccc1C(=O)Nc1cc(S(=O)(=O)N2CCOCC2)ccc1N1CCN(C)CC1 | 0 | 10 | 0 | 4 | 0
O=C(O)c1cccc(NC(=S)NC(NC(=O)c2ccco2)C(Cl)(Cl)Cl)c1 (configuration not stated) | 0 | 1 | 0 | 2 | 2
CCOC(=O)C(=NO)C1=CSC2=NNC(C)(C)N12 | 0 | . | 2 | . | .
O=C(Cn1nnc(-c2ccccc2)n1)N/N=C/c1cc([N+](=O)[O-])ccc1O | 0 | 5 | 4 | 4 | 7
CS(=O)(=O)c1ccccc1C(=O)Nc1ccccc1Cc1ccccc1 | 0 | 2 | -1 | -2 | -2
CN(C)CCNc1ncnc2c1ncn2[C@H]1CN(Cc2cccs2)C[C@@H](CO)O1 | 0 | . | 0 | . | .
Cc1ccc(CN2C(=O)c3ccccc3NC2c2cc(Br)ccc2O)cc1 (configuration not stated) | 0 | 0 | 23 | 5 | 22*
CC(C)CCNC(=O)NC(=O)COC(=O)/C=C/c1cnc2ccccc2n1 | 0 | -1 | 3 | -1 | 11*
Cn1nnnc1SC(C(=O)Nc1cccc(C(F)(F)F)c1)c1ccccc1 (configuration not stated) | 2 | -1 | -17 | -6 | 13*
SMILES | aDG glyco act | procasp3 activ | MPTP inh | procasp7 counter | NR3A LBD binder
S=C(NCC1COc2ccccc2O1)Nc1ccccc1 (configuration not stated) | 0 | 5 | 3 | 5 | -6
CCOC(=O)/C(C#N)=C1/C=CN(c2ccc(C)cc2)C=N1 | 0 | -4 | -1 | 5 | 1
Cc1ccc2nc(NC(=O)c3ccc4ncsc4c3)sc2c1 | 0 | -2 | 0 | 3 | 18*
O=C(NCc1ccccn1)C(=O)NCC1OCCN1S(=O)(=O)c1ccc(F)cc1 (configuration not stated) | 0 | -2 | -1 | 4 | 1
NC(=O)CSc1nnc(NC(=O)c2ccc(S(=O)(=O)N3CCCCC3)cc2)s1 | 0 | -10 | 2 | 1 | 0
O=S(=O)(Nn1c(O)c(C=C2N=c3ccccc3=N2)sc1=S)c1ccccc1 | 0 | -9 | 8 | -31 | 7
O=C(Cn1nc(C(=O)O)c2ccccc2c1=O)Nc1cccc(Br)c1 | 0 | -6 | -2 | 10 | -3
CCCCCCCCSC1=CC(=O)C(OC)=C(OC)C1=O | 0 | . | -6 | . | .
c1ccc(CSc2ccc(-c3cccs3)nn2)cc1 | 0 | -9 | 1 | -4 | 19*
O=C1NC[C@@H](Cc2ccc(O)cc2)N(CCc2cc(C(F)(F)F)cc(C(F)(F)F)c2)C1=O | 0 | . | 0 | . | .
CC1(C)CC2CC(C)(CN2C(=O)COC(=O)c2cccc([N+](=O)[O-])c2)C1 (configuration not stated) | 0 | 8 | -1 | 6 | 11*
O=C(Nc1cccc([N+](=O)[O-])c1)c1ccc(-c2ccccc2)cc1 | 0 | -4 | 6 | 1 | 25*
Nc1nonc1-n1nnc(C(=O)N/N=C/c2cccnc2)c1CSc1ccccc1 | 0 | -4 | 1 | -1 | 19*
NC(=S)N/N=C/c1ccc(C23CC4CC(CC(C4)C2)C3)cc1 | . | 5 | . | -8 | 10*
COc1cc(C=C2CN(C)C(=O)C2=O)ccc1O | 0 | . | 17 | . | .
Cc1cc(C2N=C(N)Nc3nc4ccccc4n32)c(C)n1-c1ccccc1Cl (configuration not stated) | 0 | -1 | 9 | -1 | 12*
Oc1cccc(/C=N/Nc2cccc3cccnc23)c1 | 0 | . | 5 | . | 32*
Cc1ccc2nc(-c3ccc(NC(=O)CN4C(=O)NC(C)(c5ccc(OC(F)F)cc5)C4=O)cc3)sc2c1 (configuration not stated) | 0 | 3 | -1 | 8 | 35*
O=C(COC(=O)/C=C/c1cccs1)Nc1ccc(F)cc1 | 0 | 3 | -3 | 8 | 16*
Cc1c(C2(O)CCCCC2)[nH]c2cc(C(F)(F)F)ccc12 | 0 | -6 | 35 | -3 | -8
C[C@H]1CN([C@@H](C)CO)C(=O)c2cccc(NC(=O)Nc3ccc(C(F)(F)F)cc3)c2O[C@@H]1CN(C)S(=O)(=O)c1ccccc1 | 1 | 5 | 1 | 2 | 13*
O=C(Nc1nc(-c2cccs2)cs1)c1ccc(Cl)cc1 | 0 | -10 | 0 | -5 | 11*
O=C(NC(=S)N1CCCC1)c1ccccc1F | 0 | -3 | 0 | -10 | 1
CCOC(=O)c1cc2c(c(CCO)n1)[C@@H](CCO)N(S(=O)(=O)C(C)(C)C)C2 | 0 | . | 0 | . | 5
